# Source: ChEMBL document CHEMBL1770055, “Regioselective one pot synthesis of 3,3'-diindolylethylene derivatives and study of their cytotoxic activity” (Bioorg Med Chem Lett, 2011)
# Columns and labels:
# U-937 [1] = experiment: Induction of apoptosis in human U937 cells assessed as late apoptotic cells at 13.06 uM after 8 hrs using annexin V/propidium iodide staining by flow cytometry (reference value: 5.83%); type: functional
# U-937 [2] = experiment: Induction of apoptosis in human U937 cells assessed as pre-necrotic cells at 13.06 uM after 8 hrs using annexin V/propidium iodide staining by flow cytometry (reference value: 0.30%); type: functional
# K562 = experiment: Cytotoxicity against human K562 cells assessed as cell growth inhibition after 48 hrs by MTS-PMS assay; type: functional, cell-based; details: K562, 48 h
# In short: (§1)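 Cells seeded at 5 × 10^4 per 200 µl and exposed to compounds at 0–100 µM, in triplicate, for 48 h at 37 °C, 5% CO2. MTS (2.0 mg/ml) and PMS (0.92 mg/ml) were mixed 10:1 and added, followed by 3 h at 37 °C. Absorbance (formazan) was read at 490 nm. Viability is expressed as % of untreated. IC50 was obtained by graphic extrapolation.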
# U-937 [3] = experiment: Cytotoxicity against human U937 cells assessed as cell growth inhibition after 48 hrs by MTS-PMS assay; type: functional, cell-based; details: U-937, 48 h; in short: as §1
# U-937 [4] = experiment: Induction of apoptosis in human U937 cells assessed as apoptotic cells at 13.06 uM after 8 hrs using annexin V/propidium iodide staining by flow cytometry (reference value: 2.42%); type: functional
SMILES,Activity (U-937 [1]) [%],Activity (U-937 [2]) [%],IC50 (K562) [µM],IC50 (U-937 [3]) [µM],Activity (U-937 [4]) [%]
ClC=C(c1c(-c2ccccc2)[nH]c2ccccc12)c1c(-c2ccccc2)[nH]c2ccccc12,11.68,1.3,18.2,13.1,41
C=C(c1c(-c2ccc(OC)c(OC)c2)[nH]c2ccccc12)c1c(-c2ccc(OC)c(OC)c2)[nH]c2ccccc12,,,> 100,> 100,
C=C(c1c(-c2cccc(Br)c2)[nH]c2ccccc12)c1c(-c2cccc(Br)c2)[nH]c2ccccc12,,,> 100,> 100,
C=C(c1c(-c2ccccc2OC)[nH]c2ccccc12)c1c(-c2ccccc2OC)[nH]c2ccccc12,,,92.6,71.6,
C=C(c1c(-c2ccccc2)[nH]c2ccccc12)c1c(-c2ccccc2)[nH]c2ccccc12,,,> 100,> 100,
C=C(c1c(-c2cccc(Cl)c2)[nH]c2ccccc12)c1c(-c2cccc(Cl)c2)[nH]c2ccccc12,,,40.3,46.9,
C=C(c1c(-c2ccc(Cl)cc2Cl)[nH]c2ccccc12)c1c(-c2ccc(Cl)cc2Cl)[nH]c2ccccc12,,,> 100,> 100,
